For data set [1], the system named is Plasmodium falciparum. Description: Parasite growth in chloroquine-sensitive Plasmodium falciparum NF54. Format: functional, organism-based. In outline: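 P. falciparum NF54 or K1 was maintained by the Trager-Jensen culture method with minor variations. Growth inhibition was measured by a semiautomated microdilution assay on asynchronous stock cultures.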

The target in data set [2] is hematin (cell-free polymerization, no protein). Description: Inhibition of hematin polymerization.
Data set [3] can be described thus: Association constant evaluated towards Hematin mu-oxo dimer.
Data set [4] has as its system Plasmodium falciparum. Description: Parasite growth in chloroquine-resistant Plasmodium falciparum K1.

Structures are written as SMILES. pIC50: −log10 of the molar value.

What is called pIC50 is the negative decadic logarithm of the IC50, by convention in mol/L. Low values mean a large IC50, high ones a small IC50.

With `CCN(CC)CC(C)Nc1ccnc2cc(Cl)ccc12` (stereo not given), the pIC50 with Plasmodium falciparum [1] is 7.39; in data set [2] it was 4.74; in the data set on Plasmodium falciparum [4], 7.03. The Ka in data set [3] stood at 270000 M⁻¹.

As to `CCN(CC)CCCC(C)Nc1ccnc2ccccc12` (stereo not given), the pIC50 was 6.46 in the data set on Plasmodium falciparum [1], less than 2.60 in data set [2] and 5.10 with Plasmodium falciparum [4]. The Ka in data set [3] worked out at 85000 M⁻¹.

Regarding `CCN(CC)CCCC(C)Nc1cc(C)nc2cc(Cl)ccc12` (stereo not given), the pIC50 in the data set with Plasmodium falciparum [1] is 6.82; in the data set with Plasmodium falciparum [4], 5.96. This compound also showed a Ka in data set [3] of 91000 M⁻¹.

Regarding `CCN(CC)CCCC(C)Nc1ccnc2cc(N)ccc12` (stereo not given), the figures for the pIC50 (in the data set on Plasmodium falciparum [1]; in data set [2]; in the data set with Plasmodium falciparum [4]) were 5.59, less than 2.60 and 5.37, respectively. The compound further yielded a Ka in data set [3] of 290000 M⁻¹.

With `CCN(CC)CCCC(C)Nc1ccnc2ccc(Cl)cc12` (stereo not given), the pIC50 in the data set on Plasmodium falciparum [1] is 6.77; in data set [2], less than 2.60; with Plasmodium falciparum [4], 5.31.

In the case of `CCNc1ccnc2cc(Cl)ccc12`, the figures for the pIC50 (with Plasmodium falciparum [1]; in data set [2]; in the data set with Plasmodium falciparum [4]) were 6.09, 4.15 and 6.06, respectively. For the same compound, the Ka in data set [3] stood at 46000 M⁻¹.

`CCN(CC)CCCC(C)Nc1ccnc2cc([N+](=O)[O-])ccc12` (stereo not given): the pIC50 in the data set with Plasmodium falciparum [1] is 7.82; in the data set on Plasmodium falciparum [4], 7.17. This compound came in with a Ka in data set [3] of 290000 M⁻¹.

In the case of `CCC(CC)CCCC(C)Nc1ccnc2cc(Cl)ccc12` (stereo not given), the figures for the pIC50 with Plasmodium falciparum [1] and with Plasmodium falciparum [4] were 7.27 and 6.70, respectively. In addition, the Ka in data set [3] is 79000 M⁻¹.

`CCN(CC)CCCC(C)Nc1c(C)cnc2cc(Cl)ccc12` (stereo not given): the negative logarithm of the IC50 (pIC50) is 7.70 in the data set on Plasmodium falciparum [1], 4.82 in data set [2] and 7.23 in the data set with Plasmodium falciparum [4]. In addition, in data set [3], the Ka was 150000 M⁻¹.

For the compound `CCN(CC)CCCC(C)Nc1ccnc2cc(Br)ccc12` (stereo not given), the values for the pIC50 in the data set with Plasmodium falciparum [1] and with Plasmodium falciparum [4] were 7.03 and 5.85, respectively. This compound also registered a Ka in data set [3] of 120000 M⁻¹.

As for `CCN(CC)CCCCC(C)Nc1ccnc2cc(Cl)ccc12` (stereo not given), the pIC50 is 7.62 in the data set with Plasmodium falciparum [1] and 6.38 with Plasmodium falciparum [4]. The same compound gave a Ka in data set [3] of 150000 M⁻¹.

`Nc1ccnc2cc(Cl)ccc12`: the pIC50 in the data set with Plasmodium falciparum [1] is 5.77; in the data set on Plasmodium falciparum [4] it was 6.00. Further, the Ka in data set [3] turned out to be 52000 M⁻¹.

For `CCNCCCC(C)Nc1ccnc2cc(Cl)ccc12` (stereo not given) [DESETHYLCHLOROQUINE], the figures for the pIC50 (in the data set with Plasmodium falciparum [1]; in data set [2]; in the data set with Plasmodium falciparum [4]) were 7.35, 4.82 and 5.89, respectively. In data set [3], this compound displayed a Ka of 180000 M⁻¹.
